The source made the active and inactive calls. The calls are words filed in the database; no cut-off is given here.
Columns and labels:
Enterococcus faecalis = experiment: Antibacterial activity against Enterococcus faecalis ATCC 29212 after 22 hrs by resazurin based broth dilution assay; type: functional; conditions: ATCC 29212, 22 h
Method in brief: (§1)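 Standard broth dilution assay determining MIC against two Gram-negative and two Gram-positive strains. Values are the mean of two independent experiments.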

Staphylococcus aureus = experiment: Antibacterial activity against Staphylococcus aureus ATCC 25923 after 22 hrs by resazurin based broth dilution assay; type: functional; conditions: ATCC 25923, 22 h; method in brief: as §1
Pseudomonas aeruginosa = experiment: Antibacterial activity against Pseudomonas aeruginosa ATCC 27853 after 22 hrs by resazurin based broth dilution assay; type: functional; conditions: ATCC 27853, 22 h; method in brief: as §1
Escherichia coli = experiment: Antibacterial activity against Escherichia coli ATCC 25922 after 22 hrs by resazurin based broth dilution assay; type: functional; conditions: ATCC 25922, 22 h; method in brief: as §1
[1] = Drug uptake in HEK293 cells at 2 uM after 4 hrs using fluorescein labeled compound by flow cytometric analysis; type: ADME, cell-based; conditions: human, hek293, 4 h
Method in brief: (§2)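 Adherent cells were exposed to fluorescein-labeled peptide at 2 μM for 4 h in serum-free medium. Trypan blue (0.4% end concentration) was added before flow cytometry to quench surface-bound fluorescence. Intracellular signal was normalized to carboxyfluorescein-labeled R9, as the mean ± SD of two independent experiments.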

[2] = Drug uptake in human HeLa cells at 2 uM after 4 hrs using fluorescein labeled compound by flow cytometric analysis; type: ADME, cell-based; method in brief: as §2
Lipid bilayer [3] = experiment: Binding affinity to POPC/POPG lipid vesicles assessed as induction of membrane leakage at peptide to lipid ratio of 1:25 at transmembrane potential of -120 mV after 30 mins by spectroflurimetric analysis
Method in brief: (§3)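 Large unilamellar vesicles (100 nm extrusion) of POPC or POPC/POPG (3/1, mol/mol) were loaded with ANTS dye and DPX quencher, and leakage was read by fluorescence dequenching. Lipid was 50 μM and peptide 2 μM (1:25), incubated 30 min at 30 °C. For lines 6 and 8, a −120 mV potential (negative inside) was set with valinomycin and outside K+ replaced by Na+.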

Lipid bilayer [4] = experiment: Binding affinity to POPC/POPG lipid vesicles assessed as induction of membrane leakage at peptide to lipid ratio of 1:25 after 30 mins by spectroflurimetric analysis; method in brief: as §3
HEK293 = experiment: Cytotoxicity against HEK293 cells at 2 uM after 4 hrs using fluorescein labeled compound by flow cytometric analysis; type: cell-based; conditions: human, hek293, 4 h
HeLa = experiment: Cytotoxicity against human HeLa cells at 2 uM after 4 hrs using fluorescein labeled compound by flow cytometric analysis; type: cell-based
Lipid bilayer [5] = experiment: Binding affinity to POPC lipid vesicles assessed as induction of membrane leakage at peptide to lipid ratio of 1:25 at transmembrane potential of -120 mV after 30 mins by spectroflurimetric analysis; method in brief: as §3
Lipid bilayer [6] = experiment: Binding affinity to POPC lipid vesicles assessed as induction of membrane leakage at peptide to lipid ratio of 1:25 after 30 mins by spectroflurimetric analysis; method in brief: as §3

H-PLILLRLLRGQF-NH2
MIC (Enterococcus faecalis): 64 µg/mL
MIC (Staphylococcus aureus): 16 µg/mL
MIC (Pseudomonas aeruginosa): > 256 µg/mL
MIC (Escherichia coli): 256 µg/mL
Drug uptake [1]: Active
Drug uptake [2]: Active
Activity (Lipid bilayer [3]): Active
Activity (Lipid bilayer [4]): Active
Activity (HEK293): Non-Toxic
Activity (HeLa): Non-Toxic

H-AAVLLPVLLAAP-NH2
MIC (Enterococcus faecalis): > 256 µg/mL
MIC (Staphylococcus aureus): > 256 µg/mL
MIC (Pseudomonas aeruginosa): > 256 µg/mL
MIC (Escherichia coli): > 256 µg/mL
Drug uptake [1]: Active
Drug uptake [2]: Active
Activity (Lipid bilayer [3]): inactive
Activity (Lipid bilayer [4]): inactive
Activity (HEK293): Non-Toxic
Activity (HeLa): Non-Toxic

H-QQRKRKIWSILAPLGTTLVKLVAGIG-NH2
MIC (Enterococcus faecalis): 32 µg/mL
MIC (Staphylococcus aureus): 32 µg/mL
MIC (Pseudomonas aeruginosa): 64 µg/mL
MIC (Escherichia coli): 32 µg/mL
Drug uptake [1]: Active
Drug uptake [2]: Active
Activity (Lipid bilayer [5]): 100%
Activity (Lipid bilayer [6]): 100%
Activity (HEK293): Non-Toxic
Activity (HeLa): Non-Toxic

H-KLALKALKALKAALKLA-NH2
MIC (Enterococcus faecalis): 256 µg/mL
MIC (Staphylococcus aureus): 16 µg/mL
MIC (Pseudomonas aeruginosa): 256 µg/mL
MIC (Escherichia coli): 16 µg/mL
Drug uptake [1]: Active
Drug uptake [2]: Active
Activity (Lipid bilayer [3]): Active
Activity (Lipid bilayer [4]): Active
Activity (HEK293): Non-Toxic
Activity (HeLa): Non-Toxic

N=C(N)NCCC[C@H](NC(=O)[C@H](CCCNC(=N)N)NC(=O)[C@H](CCCNC(=N)N)NC(=O)[C@H](CCCNC(=N)N)NC(=O)[C@H](CCCNC(=N)N)NC(=O)[C@H](CCCNC(=N)N)NC(=O)[C@H](CCCNC(=N)N)NC(=O)[C@H](CCCNC(=N)N)NC(=O)[C@@H](N)CCCNC(=N)N)C(=O)O
Drug uptake [1]: Active
Drug uptake [2]: Active
